Source: ChEMBL document CHEMBL1177679, “Design and synthesis of novel benzimidazole derivatives as inhibitors of hepatitis B virus” (Bioorg Med Chem, 2010)

Tests used:
[1] = Selectivity index, ratio of CC50 for human HepG2(2.2.15) cells to IC50 for Hepatitis B virus; format: functional
Procedure, shortened: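 SI calculated as CC50 (MTT, HepG2.2.15, 8 days) divided by IC50 for inhibition of cytoplasmic HBV-DNA synthesis (fluorescent PCR) in the same cells.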

[2] = Cytotoxicity against human HepG2(2.2.15) cells after 8 days by MTT assay; format: cell-based
Procedure, shortened: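 HepG2.2.15 cells in triplicate, exposed 8 days to various doses; media-only controls. MTT (5 g/L) added 4 h before end, cells lysed with 10% SDS/50% DMF pH 7.2, OD read at 570 nm 6 h later.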

[3] = test system: Hepatitis B virus; test: Antiviral activity against Hepatitis B virus infected in human HepG2(2.2.15) cells assessed as inhibition of viral cytoplasmic DNA synthesis after 8 days by RT-PCR analysis; format: functional, organism-based; details: HepG2 2.2.15, 192 h

## Nc1ccn([C@@H]2CS[C@H](CO)O2)c(=O)n1 [LAMIVUDINE]
[1]
  Selectivity Index: 31.3
[2]
  CC50 at 192 h: 5000 nM
[3]
  IC50: 160 nM
